Results reported in ChEMBL document CHEMBL4808227, “Induction of apoptosis, cytotoxicity and radiosensitization by novel 3,4-dihydroquinazolinone derivatives” (Bioorg Med Chem Lett, 2021).
One block for each compound: values may come before it. Activity calls are given as the source filed them. No cut-off for these calls is given here.

Assays:
[1] = test system: HepG2; assay: Cytotoxicity against human HepG2 cells measured after 24 hrs by MTT assay; format: functional, cell-based; conditions: HepG2, 24 h
Method in brief: (§1)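 MTT viability assay on HepG-2 and MCF-7 cells with serial dilutions of compound for 24 hr. Viability is expressed as percent of untreated cells (taken as 100%). IC50 is the concentration inhibiting growth by 50%, mean ± SD of three independent experiments.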

[2] = test system: MCF7; assay: Cytotoxicity against human MCF7 cells measured after 24 hrs by MTT assay; format: functional, cell-based; conditions: MCF7, 24 h; method in brief: as §1
[3] = test system: HepG2; assay: Radiosensitizing activity against human HepG2 cells assessed as downregulation of Survivin mRNA expression pretreated with compound followed by exposure to 8 Gy gamma irradiation by real time RT-PCR analysis; format: functional, cell-based
[4] = Upregulation of p21 mRNA expression in human HepG2 cells by real time RT-PCR analysis relative to control; format: functional
Method in brief: (§2)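 HepG-2 cells were treated with compound. Survivin, XIAP and p21 mRNA were quantified by real-time RT-PCR, with each triplicate's Ct normalized to GAPDH. Expression is relative to control.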

[5] = test system: HepG2; assay: Induction of apoptosis in human HepG2 cells assessed as early apoptotic cells by Annexin V-FITC/propidium iodide staining based flow cytometric analysis (reference value: 5.06 %); format: functional
[6] = test system: HepG2; assay: Cell cycle arrest in human HepG2 cells assessed as accumulation of cells at G2/M phase measured by flow cytometry ( Rvb = 21.7%); format: functional
[7] = test system: HepG2; assay: Cell cycle arrest in human HepG2 cells assessed as accumulation of cells at S phase measured by flow cytometry (reference value: 6.08%); format: functional
[8] = test system: HepG2; assay: Induction of apoptosis in human HepG2 cells assessed as viable cells by Annexin V-FITC/propidium iodide staining based flow cytometric analysis (reference value: 94.4 %); format: functional
[9] = Downregulation of Survivin mRNA expression in human HepG2 cells by real time RT-PCR analysis relative to control; format: functional; method in brief: as §2
[10] = Downregulation of XIAP mRNA expression in human HepG2 cells by real time RT-PCR analysis relative to control; format: functional; method in brief: as §2
[11] = test system: HepG2; assay: Radiosensitizing activity against human HepG2 cells assessed as downregulation of XIAP mRNA expression pretreated with compound followed by exposure to 8 Gy gamma irradiation by real time RT-PCR analysis; format: functional, cell-based
[12] = test system: HepG2; assay: Induction of apoptosis in human HepG2 cells assessed as necrotic cells by Annexin V-FITC/propidium iodide staining based flow cytometric analysis (reference value: 0.007 %); format: functional
[13] = test system: HepG2; assay: Induction of apoptosis in human HepG2 cells assessed as late apoptotic cells by Annexin V-FITC/propidium iodide staining based flow cytometric analysis (reference value: 0.507 %); format: functional
[14] = test system: HepG2; assay: Induction of apoptosis in human HepG2 cells assessed as increase in caspase-3 level by ELISA relative to control; format: functional
Method in brief: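 HepG-2 cells were treated with compound, with DMSO-treated cells as control. Caspase-3 secreted into the culture medium was measured by ELISA, given as mean ± SD, n = 3.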

[15] = test system: HepG2; assay: Radiosensitizing activity against human HepG2 cells assessed as reduction in cell viability pretreated with compound followed by exposure to 8 Gy gamma irradiation and measured by MTT assay; format: functional, cell-based; conditions: HepG2, light or radiation study
Method in brief: (§3)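 HepG-2 and MCF-7 cells containing compound received a single dose of 8 Gy gamma radiation. Cytotoxicity was then measured, with IC50 as the mean ± SD of three independent experiments.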

[16] = test system: HepG2; assay: Cell cycle arrest in human HepG2 cells assessed as accumulation of cells at G0/G1 phase measured by flow cytometry (reference value: 71.6%); format: functional
[17] = test system: MCF7; assay: Radiosensitizing activity against human MCF7 cells assessed as reduction in cell viability pretreated with compound followed by exposure to 8 Gy gamma irradiation and measured by MTT assay; format: functional, cell-based; conditions: MCF7, light or radiation study; method in brief: as §3
[18] = molecular target: Epidermal growth factor receptor (Homo sapiens, UniProt P00533); assay: Inhibition of EGFR (unknown origin)
Sequence of Epidermal growth factor receptor (P00533 whole entry): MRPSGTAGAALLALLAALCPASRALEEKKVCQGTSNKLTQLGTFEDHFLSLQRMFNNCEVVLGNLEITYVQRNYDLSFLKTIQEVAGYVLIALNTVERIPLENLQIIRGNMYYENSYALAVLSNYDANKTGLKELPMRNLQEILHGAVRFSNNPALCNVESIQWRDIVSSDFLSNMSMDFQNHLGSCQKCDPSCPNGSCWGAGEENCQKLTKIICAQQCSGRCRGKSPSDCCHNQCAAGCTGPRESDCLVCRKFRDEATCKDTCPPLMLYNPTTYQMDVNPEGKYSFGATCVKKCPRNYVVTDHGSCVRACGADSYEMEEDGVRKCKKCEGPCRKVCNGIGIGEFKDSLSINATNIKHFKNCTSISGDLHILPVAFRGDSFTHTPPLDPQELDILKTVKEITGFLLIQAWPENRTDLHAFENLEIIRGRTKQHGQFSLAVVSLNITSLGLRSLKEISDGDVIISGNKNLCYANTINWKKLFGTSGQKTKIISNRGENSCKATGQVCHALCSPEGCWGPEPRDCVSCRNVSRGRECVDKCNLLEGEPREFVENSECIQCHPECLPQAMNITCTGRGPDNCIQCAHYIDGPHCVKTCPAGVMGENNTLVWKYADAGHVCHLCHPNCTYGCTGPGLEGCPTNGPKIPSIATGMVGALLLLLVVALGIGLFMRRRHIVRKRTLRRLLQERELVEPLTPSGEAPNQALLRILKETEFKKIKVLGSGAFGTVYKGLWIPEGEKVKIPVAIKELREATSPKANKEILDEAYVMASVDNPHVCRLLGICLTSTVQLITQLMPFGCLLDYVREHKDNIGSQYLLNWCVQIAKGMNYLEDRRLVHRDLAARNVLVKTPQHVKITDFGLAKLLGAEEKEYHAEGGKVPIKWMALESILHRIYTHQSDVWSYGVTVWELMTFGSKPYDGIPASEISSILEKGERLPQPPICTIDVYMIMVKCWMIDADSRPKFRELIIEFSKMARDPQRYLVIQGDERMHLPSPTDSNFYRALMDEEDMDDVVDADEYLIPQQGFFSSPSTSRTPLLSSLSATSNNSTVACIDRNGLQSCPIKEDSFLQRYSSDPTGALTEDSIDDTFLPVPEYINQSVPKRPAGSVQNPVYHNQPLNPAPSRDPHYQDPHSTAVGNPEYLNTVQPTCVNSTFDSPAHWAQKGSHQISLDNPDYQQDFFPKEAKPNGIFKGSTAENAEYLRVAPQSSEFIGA

Structure (SMILES): O=C(CSc1nc2ccccc2c(=O)n1Cc1ccc2c(c1)OCO2)Nc1ccc(Br)cc1
- IC50 [1]: 11.1 µM
- IC50 [2]: 20.4 µM

Structure (SMILES): O=C(CSc1nc2ccccc2c(=O)n1Cc1ccc2c(c1)OCO2)Nc1ccc(F)cc1
- IC50 [1]: 7.18 µM
- IC50 [2]: 14.5 µM

Structure (SMILES): O=C(CSc1nc2ccccc2c(=O)n1Cc1ccc2c(c1)OCO2)Nc1cccc(F)c1
- IC50 [1]: 8.51 µM
- IC50 [2]: 7.6 µM

- IC50 [18]: 0.754 µM
Structure (SMILES): O=C(CSc1nc2ccccc2c(=O)n1Cc1ccc2c(c1)OCO2)Nc1ccc(I)cc1
- Activity [3]: Active
- Activity [4]: 200%
- Activity [5]: 7.12%
- Activity [6]: 87.8%
- Activity [7]: 2.73%
- IC50 [1]: 13.2 µM
- Activity [8]: 92.5%
- inhibition (INH) [9]: 50%
- inhibition (INH) [10]: 50%
- Activity [11]: Active
- Activity [12]: 0.024%
- Activity [13]: 0.308%
- Activity [14]: 50%
- IC50 [15]: 4.32 µM
- Activity [16]: 0.042%
- IC50 [17]: 4.69 µM
- IC50 [2]: 6.84 µM

Structure (SMILES): O=c1c2ccccc2[nH]c(=S)n1Cc1ccc2c(c1)OCO2
- IC50 [1]: 27.3 µM
- IC50 [2]: 26.6 µM

Structure (SMILES): O=C(CSc1nc2ccccc2c(=O)n1Cc1ccc2c(c1)OCO2)Nc1cc(Cl)c(Cl)cc1Cl
- IC50 [1]: 12.1 µM
- IC50 [2]: 26.1 µM

Structure (SMILES): O=C(CSc1nc2ccccc2c(=O)n1Cc1ccc2c(c1)OCO2)NNC(=S)Nc1ccc(S(=O)(=O)Nc2ccccn2)cc1
- IC50 [1]: 36.9 µM
- IC50 [2]: 3.87 µM

Structure (SMILES): Cc1ccc(S(=O)(=O)NNC(=O)CSc2nc3ccccc3c(=O)n2Cc2ccc3c(c2)OCO3)cc1
- IC50 [1]: 28.2 µM
- IC50 [2]: 49.8 µM

Structure (SMILES): O=C(CSc1nc2ccccc2c(=O)n1Cc1ccc2c(c1)OCO2)NNC(=S)Nc1ccc(S(=O)(=O)Nc2ccc(Cl)nn2)cc1
- IC50 [1]: 9.34 µM
- IC50 [2]: 46 µM

Structure (SMILES): O=C(CSc1nc2ccccc2c(=O)n1Cc1ccc2c(c1)OCO2)Nc1ccccc1Cl
- IC50 [1]: 17.9 µM
- IC50 [2]: 10.3 µM

Structure (SMILES): CC(=O)Nc1ccc(S(=O)(=O)NNC(=O)CSc2nc3ccccc3c(=O)n2Cc2ccc3c(c2)OCO3)cc1
- IC50 [1]: 33.9 µM
- IC50 [2]: 11.4 µM

Structure (SMILES): CCS(=O)(=O)Nc1ccc(/C(C)=N/NC(=O)CSc2nc3ccccc3c(=O)n2Cc2ccc3c(c2)OCO3)cc1
- IC50 [1]: 9.08 µM
- IC50 [2]: 13.9 µM

- IC50 [18]: 0.207 µM
Structure (SMILES): O=C(CSc1nc2ccccc2c(=O)n1Cc1ccc2c(c1)OCO2)Nc1ccccc1F
- Activity [3]: Active
- Activity [4]: 400%
- Activity [5]: 12.6%
- Activity [6]: 92.9%
- Activity [7]: 0.071%
- IC50 [1]: 2.46 µM
- Activity [8]: 84.5%
- inhibition (INH) [9]: 50%
- inhibition (INH) [10]: 50%
- Activity [11]: Active
- Activity [12]: 0.02%
- Activity [13]: 0.762%
- Activity [14]: 100%
- IC50 [15]: 1.56 µM
- Activity [16]: 0%
- IC50 [17]: 3.06 µM
- IC50 [2]: 5.86 µM

Structure (SMILES): COc1cccc2c1C(=O)c1c(O)c3c(c(O)c1C2=O)C[C@@](O)(C(=O)CO)C[C@@H]3O[C@H]1C[C@H](N)[C@H](O)[C@H](C)O1 [DOXORUBICIN]
- IC50 [1]: 8.9 µM

- IC50 [18]: 0.147 µM
Structure (SMILES): CCS(=O)(=O)NNC(=O)CSc1nc2ccccc2c(=O)n1Cc1ccc2c(c1)OCO2
- Activity [3]: Active
- Activity [4]: 500%
- Activity [5]: 13.5%
- Activity [6]: 94.2%
- Activity [7]: 2.45%
- IC50 [1]: 8.76 µM
- Activity [8]: 86.1%
- inhibition (INH) [9]: 50%
- inhibition (INH) [10]: 50%
- Activity [11]: Active
- Activity [12]: 0.012%
- Activity [13]: 0.4%
- Activity [14]: 50%
- IC50 [15]: 2.25 µM
- Activity [16]: 0.039%
- IC50 [17]: 5.93 µM
- IC50 [2]: 15.3 µM

Structure (SMILES): NNC(=O)CSc1nc2ccccc2c(=O)n1Cc1ccc2c(c1)OCO2
- IC50 [1]: 8.15 µM
- IC50 [2]: 20.7 µM

Structure (SMILES): CCC(=O)Nc1ccc(S(=O)(=O)Nc2ccc(/C(C)=N/NC(=O)CSc3nc4ccccc4c(=O)n3Cc3ccc4c(c3)OCO4)cc2)cc1
- IC50 [1]: 4.21 µM
- IC50 [2]: 15.1 µM

- IC50 [18]: 1.03 µM
Structure (SMILES): O=C(CSc1nc2ccccc2c(=O)n1Cc1ccc2c(c1)OCO2)Nc1ccc(Br)cc1Br
- Activity [3]: Active
- Activity [4]: 400%
- Activity [5]: 15.4%
- Activity [6]: 85.8%
- Activity [7]: 2.32%
- IC50 [1]: 4.01 µM
- Activity [8]: 86.6%
- inhibition (INH) [9]: 50%
- inhibition (INH) [10]: 50%
- Activity [11]: Active
- Activity [12]: 0.02%
- Activity [13]: 0.16%
- Activity [14]: 50%
- IC50 [15]: 1.76 µM
- Activity [16]: 0.06%
- IC50 [17]: 4.91 µM
- IC50 [2]: 14.9 µM

Structure (SMILES): O=C(CSc1nc2ccccc2c(=O)n1Cc1ccc2c(c1)OCO2)NNS(=O)(=O)c1ccccc1
- IC50 [1]: 22.2 µM
- IC50 [2]: 88.9 µM

Structure (SMILES): C#Cc1cccc(Nc2ncnc3cc(OCCOC)c(OCCOC)cc23)c1 [ERLOTINIB]
- IC50 [2]: 12.4 µM
